Only some compounds are listed: those with a hit (about 3.6% of all), similar ones and a draw of the others.
FID counter – fluorescent intercalator displacement, NS3 helicase counter-screen; 290,000 tested, 0.17% active; DNA fluorescent intercalator displacement, fluorescence; AID 1845; inhibition, % at 7.9 µM; in the data active = inhibition above about 37%;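 also: 0% = vehicle and 100% = reference compound; higher means more ethidium bromide displaced from hairpin DNA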
FGF22 binding – FGF22 (human) thermal shift binding; Q9HCT0; recombinant FGF22 thermal shift, SYPRO orange fluorescence; percent of sucrose octasulfate shift, DMSO zero; activity (Tm shift, normalised), % at 9.99 µM; 340,000 tested, 1.5% active;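 active = mean Tm shift, scaled 0 neutral to 100 positive control, at about 1.3% or above, every replicate too, limit read from the data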
Target sequence (Q9HCT0 whole entry, looked up): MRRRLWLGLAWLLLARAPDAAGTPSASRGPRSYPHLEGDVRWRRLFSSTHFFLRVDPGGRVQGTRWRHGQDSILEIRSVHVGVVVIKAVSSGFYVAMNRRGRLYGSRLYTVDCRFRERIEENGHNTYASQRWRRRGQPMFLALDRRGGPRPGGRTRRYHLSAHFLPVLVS
NS3 helicase inh – blocks Hepatitis C virus NS3 helicase unwinding; NS3 helicase DNA unwinding, Cy5 molecular beacon fluorescence; inhibition, % at 10.9 µM; 290,000 tested, 0.56% active;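 active = inhibition above the mean of all tested compounds plus 3 SD, set per campaign, cut at about 35% in these data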;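 also: 0% = DMSO wells and 100% = thioflavine S control wells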
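System: Hepatitis C virus NS3 helicase domain fragment enzyme | Reagent: Annealed dual-labelled DNA beacon duplex, ATP-started | Compound dosing: 10.9 µM single point, 0.8% DMSO | Incubation: 1 h reaction at 25 °C, ATP-initiated | Technique: Cy5 fluorescence | Evaluation: Percent inhibition from t60/t0 fluorescence ratio | Benchmarks: Low DMSO, high thioflavine S at 110 µM | Replication: Singlicate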
ZTA counter – counter-screen for EBNA-1 inhibitors: inhibitors of Epstein-Barr virus ZTA. P03206. 320,000 tested, 0.15% active. ZTA-DNA binding, fluorescence polarization. inhibition, % at 11 µM; in the data active = inhibition above about 33%
Target sequence (P03206 whole entry, looked up): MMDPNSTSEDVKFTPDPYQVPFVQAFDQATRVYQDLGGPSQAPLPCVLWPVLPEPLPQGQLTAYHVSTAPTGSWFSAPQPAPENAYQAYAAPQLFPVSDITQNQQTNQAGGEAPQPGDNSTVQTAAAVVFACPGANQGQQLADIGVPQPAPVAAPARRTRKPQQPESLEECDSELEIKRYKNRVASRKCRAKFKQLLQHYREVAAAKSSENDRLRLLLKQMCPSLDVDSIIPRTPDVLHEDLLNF
GRIN3A LBD mod – modulates the human NR3A ligand-binding domain. NR3A LBD differential scanning fluorimetry, Tm shift; 0% = protein alone, 100% = glycine-bound protein. Tm shift relative to glycine control, % at 25 µM. 340,000 tested, 2.5% active. AID 1259313;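 active = melting temperature shift of at least 10% of the positive control shift, at one fixed dose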
EBNA-1 inh – blocks EBNA-1 binding to DNA; EBNA-1 DNA binding, fluorescence polarization; inhibition, % at 14.8 µM; AID 1950; 300,000 tested, 0.34% active; in the data active = inhibition above about 28%
An asterisk follows results filed as active; . = no result given.

SMILES	FID counter	FGF22 binding	NS3 helicase inh	ZTA counter	GRIN3A LBD mod	EBNA-1 inh
COc1ccc(NC(=S)Nc2ccc3cn[nH]c3c2)cc1	-7	0	-7	-15	10	-3
C[C@H](CO)N1C[C@H](C)[C@H](CN(C)Cc2ccncc2)OCCCC[C@H](C)Oc2ccc(NC(=O)Nc3ccc(F)cc3)cc2C1=O	.	0	.	.	.	.
COc1ccc(NC(=O)Nc2ccc3c(c2)CC(=O)N([C@H](C)CO)C[C@H](C)[C@@H](CN(C)S(C)(=O)=O)O3)cc1	.	0	.	.	.	.
CCCC(=O)NC(c1ccc(OC)c(OC)c1)c1cc(Cl)c2cccnc2c1O (configuration not stated)	-5	43*	13	-12	-9	-8
Cc1c(NC(=O)CN2CCC(C(N)=O)CC2)cccc1[N+](=O)[O-]	-10	43*	2	-2	-1	1
COc1ccccc1-n1c(-c2cc(-c3ccc(F)cc3)n[nH]2)n[nH]c1=S	-12	0	-5	11	19*	-1
Nc1ccc2nc(SCC(=O)Nc3ccc(N4CCOCC4)c(Cl)c3)sc2c1	1	.	-6	-1	18*	-4
COP(=O)(OC)c1nc(-c2ccccc2)oc1NCc1ccccc1	-24	.	-8	8	2	-10
C#CCOCCOCCOCCNc1nc(N2CCN(C(=O)[C@H](CCCCN)n3cc([C@@H](N)CO)nn3)CC2)nc(N2CCN(C(=O)[C@H](Cc3cc4ccccc4[nH]3)n3cc([C@@H](N)Cc4ccc(O)cc4)nn3)CC2)n1	55*	.	-60	0	.	3
COc1ccc2c3c([nH]c2c1)[C@H](CO)N(C(=O)CC1CC1)CC31CN(Cc2cccnc2)C1	.	0	.	.	.	.
O=C(Nc1ccc(F)cc1)N1CC(=O)N2[C@H](CO)[C@H](c3ccc(C4=CCCC4)cc3)[C@H]2C1	.	0	.	.	.	.
O=C(O)c1cc(NS(=O)(=O)c2ccc3ccccc3c2)ccc1O	-17	.	32	9	-2	3
O=C(N/N=C/c1cn(-c2cccs2)nc1-c1ccccc1)c1ccccc1Br	4	0	-1	7	11*	8
C[C@@H](NC(=O)[C@H]1[C@H](CO)[C@H]2Cn3c(ccc(C4=CCCCC4)c3=O)[C@@H]1N2)c1ccccc1	.	0	.	.	.	.
COc1ccc(OC)c(C(O)c2nc3ccccc3n2C(C)C)c1 (configuration not stated)	-10	.	6	11	1	6
CN1C(=O)S/C(=C\c2ccccc2OCc2ccc(C(=O)O)cc2)C1=O	-31	0	11	10	3	11
Cc1nc(Nc2ccccc2Cl)sc1C(=O)Nc1ccccc1	-11	0	0	-1	9	-8
CCc1nc(NC(=O)NS(=O)(=O)c2ccccc2C(=O)OC)nc(OC)n1	0	43*	-4	-3	2	-9
Cc1ccc(/C=N/NC(=O)c2cc(C3CC3)nc3ccccc23)o1	-3	43*	3	-20	-3	-10
O=C(N=Nc1c(O)[nH]c2ccc(Br)cc12)c1cc(-c2cccs2)nc2ccccc12	0	0	12	.	-3	.
COc1ccc(NC(=O)Nc2cccc3c2O[C@@H](CN(C)S(=O)(=O)c2cccs2)[C@@H](C)CN([C@@H](C)CO)C3=O)cc1	.	0	.	.	.	.
COCCNC(=O)COc1ncnc2ccc(Br)cc12	-5	.	3	5	13*	15
Cc1cccc(NC(=O)Nc2ccc3c(c2)CCC3)c1	-5	0	7	10	16*	8
COc1ccc(OC)c(S(=O)(=O)N/N=C\c2c[nH]c3ccccc23)c1	-1	0	-6	.	32*	.
c1ccc(C2Nc3cccc4cccc(c34)N2)cc1	-1	0	15	-14	0	1
SMILES	FID counter	FGF22 binding	NS3 helicase inh	ZTA counter	GRIN3A LBD mod	EBNA-1 inh
COc1ccc(-n2c(Cc3cccn3C)nnc2SCC(=O)NCc2ccc(F)cc2)cc1	-38	0	5	2	0	-7
CC(C)(C)n1nnnc1C(c1ccc2ncccc2c1)N1CCC(O)CC1 (configuration not stated)	-6	44*	-6	4	-1	1
O=C(N/N=C/c1ccccc1O)c1ccncc1	.	0	.	10	21*	-7
Cc1ccc2nc(-c3ccc(NC(=O)CSc4ccccc4)cc3)[nH]c2c1	18	.	-9	13	29*	19
CC(=O)Nc1cccc(NC(=S)Nc2cccc(Cl)c2Cl)c1	-2	0	3	5	-6	-5
O=C(O)CC1(O)C(=O)N(Cc2ccccc2)c2ccccc21 (configuration not stated)	1	0	4	4	-2	-22
COc1ccccc1CN(C)C[C@@H]1OCc2cn(nn2)CCCC(=O)N([C@@H](C)CO)C[C@@H]1C	.	0	.	.	.	.
Fc1ccc(-[n+]2nc(Nc3ccccc3)sc2-c2cccc(Cl)c2Cl)cc1	-12	0	31	-17	10	-2
O=C(O)c1ccc(/C=C2/SC(=S)N(Cc3ccccc3)C2=O)cc1	-21	0	-15	.	20*	.
CCc1ccc(NC(=O)c2ccc(OC)c([N+](=O)[O-])c2)cc1	11	.	-8	-2	12*	-3
COc1ccc(NC(=O)COC(=O)C2CCC2)cc1Cl	-5	0	-1	-6	18*	-8
C[C@@H]1CCCCO[C@@H](CN(C)C(=O)Cc2ccccc2)[C@H](C)CN([C@H](C)CO)C(=O)c2cc(NC(=O)CCC(F)(F)F)ccc2O1	.	0	.	.	.	.
O=C(N/C(=C/c1cccc(Br)c1)c1nc(=S)[nH][nH]1)c1ccccc1	5	.	20	2	22*	8
O=C(O)C1Cc2ccccc2CN1S(=O)(=O)c1ccc(Cl)cc1 (configuration not stated)	-29	1	5	2	-4	2
COc1ccc(-c2c(C#Cc3ccsc3)c3cc(-c4ccc5cc[nH]c5c4)ccc3n2C)cc1	.	0	.	.	12*	.
COc1cccc(CN(C)C[C@@H]2OCc3cn(nn3)CCCC(=O)N([C@H](C)CO)C[C@@H]2C)c1	.	0	.	.	.	.
CO[C@@H]1CN(C)C(=O)c2cc(NC(C)=O)ccc2OC[C@@H](C)N(Cc2ccc(F)cc2)C[C@@H]1C	.	0	.	.	.	.
CCC(=O)Nc1ccc(NC(=S)NC(=O)/C=C/c2ccco2)cc1	-15	0	8	-1	-3	-7
CCCCOc1cccc(C(=O)Nc2ccc(NC(=O)c3ccco3)cc2)c1	-15	0	-2	9	12*	17
CC1CC2(C)Oc3ccccc3CC2C(C)C1CNCCCN(C)C (configuration not stated)	33	43*	-42	-17	-13	-12
O=C(Nc1cccc(-c2csc(Nc3ccc(Cl)cc3)n2)c1)c1cc([N+](=O)[O-])cc(C(F)(F)F)c1	.	0	.	6	20*	4
C[C@@H]1CN([C@H](C)CO)C(=O)c2cc(NC(=O)c3ccncc3)ccc2O[C@H]1CN(C)Cc1ccc(C(=O)Nc2ccccc2N)cc1	.	0	.	.	.	.
COc1ccc(C2(CNC(=O)C(=O)Nc3ccc(C)cc3)CCOCC2)cc1	-9	43*	0	-1	2	2
O=C(Nc1ccccc1C(=O)N/N=C/c1ccc(O)cc1)c1ccccc1	-6	0	6	-12	7	-1
C[C@H]1CN([C@@H](C)CO)C(=O)c2cccc(NC(=O)Nc3ccc4c(c3)OCO4)c2O[C@@H]1CN(C)Cc1ccc(Oc2ccccc2)cc1	.	0	.	.	.	.

Bioassay records: PubChem, several laboratories
